Results: ChEMBL document CHEMBL1128471, “Reversible inhibitors of the gastric (H+/K+)-ATPase. 4. Identification of an inhibitor with an intermediate duration of action” (J Med Chem, 1995)

Assays:
[1] = molecular target: Potassium-transporting ATPase (Sus scrofa, UniProt P19156); experiment: Inhibition of K+ -stimulated gastric ATPase activity was measured using lyophilized gastric vesicles at pH 7; type: tissue-based, Stomach
Method in brief: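 K+-stimulated ATPase activity was measured in lyophilized (permeabilized) gastric vesicles at pH 7. The value is an IC50, or percent inhibition at the stated concentration where no IC50 could be determined.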

[2] = molecular target: T1, Potassium-transporting ATPase (Rattus norvegicus) (UniProt P09626+P18598); experiment: Inhibition of pentagastrin-stimulated gastric acid secretion at a single dose of 10 umol/kg.; type: functional; settings: Stomach
Method in brief: (§1)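 Anesthetized, lumen-perfused rats were given pentagastrin to stimulate gastric acid secretion, and compounds were given iv. The value is an ED50 (µmol/kg iv) with 95% confidence limits, or percent inhibition ± SEM at a single 10 µmol/kg iv dose.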

Canis familiaris = experiment: Mean percent peak inhibition of histamine-stimulated gastric acid secretion in the heidenhain pouch dog following a single dose of 1 umol/kg through iv administration.; type: functional; settings: Canis lupus familiaris, Stomach
[3] = molecular target: T1, Potassium-transporting ATPase (Rattus norvegicus); experiment: Inhibition of pentagastrin-stimulated gastric acid secretion in the anesthetized rat after iv administration; type: functional, organism-based; settings: Stomach; method in brief: as §1

Chain of Potassium-transporting ATPase (P18434 whole entry): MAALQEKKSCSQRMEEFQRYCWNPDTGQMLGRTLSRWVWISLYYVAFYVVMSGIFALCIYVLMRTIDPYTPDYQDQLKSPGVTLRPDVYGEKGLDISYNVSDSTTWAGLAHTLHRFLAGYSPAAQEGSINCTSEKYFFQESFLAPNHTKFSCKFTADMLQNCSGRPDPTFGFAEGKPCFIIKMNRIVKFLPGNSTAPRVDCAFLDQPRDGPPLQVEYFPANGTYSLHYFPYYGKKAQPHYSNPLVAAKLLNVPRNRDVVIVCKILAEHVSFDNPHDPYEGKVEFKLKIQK
Chain of Potassium-transporting ATPase (P19156 whole entry): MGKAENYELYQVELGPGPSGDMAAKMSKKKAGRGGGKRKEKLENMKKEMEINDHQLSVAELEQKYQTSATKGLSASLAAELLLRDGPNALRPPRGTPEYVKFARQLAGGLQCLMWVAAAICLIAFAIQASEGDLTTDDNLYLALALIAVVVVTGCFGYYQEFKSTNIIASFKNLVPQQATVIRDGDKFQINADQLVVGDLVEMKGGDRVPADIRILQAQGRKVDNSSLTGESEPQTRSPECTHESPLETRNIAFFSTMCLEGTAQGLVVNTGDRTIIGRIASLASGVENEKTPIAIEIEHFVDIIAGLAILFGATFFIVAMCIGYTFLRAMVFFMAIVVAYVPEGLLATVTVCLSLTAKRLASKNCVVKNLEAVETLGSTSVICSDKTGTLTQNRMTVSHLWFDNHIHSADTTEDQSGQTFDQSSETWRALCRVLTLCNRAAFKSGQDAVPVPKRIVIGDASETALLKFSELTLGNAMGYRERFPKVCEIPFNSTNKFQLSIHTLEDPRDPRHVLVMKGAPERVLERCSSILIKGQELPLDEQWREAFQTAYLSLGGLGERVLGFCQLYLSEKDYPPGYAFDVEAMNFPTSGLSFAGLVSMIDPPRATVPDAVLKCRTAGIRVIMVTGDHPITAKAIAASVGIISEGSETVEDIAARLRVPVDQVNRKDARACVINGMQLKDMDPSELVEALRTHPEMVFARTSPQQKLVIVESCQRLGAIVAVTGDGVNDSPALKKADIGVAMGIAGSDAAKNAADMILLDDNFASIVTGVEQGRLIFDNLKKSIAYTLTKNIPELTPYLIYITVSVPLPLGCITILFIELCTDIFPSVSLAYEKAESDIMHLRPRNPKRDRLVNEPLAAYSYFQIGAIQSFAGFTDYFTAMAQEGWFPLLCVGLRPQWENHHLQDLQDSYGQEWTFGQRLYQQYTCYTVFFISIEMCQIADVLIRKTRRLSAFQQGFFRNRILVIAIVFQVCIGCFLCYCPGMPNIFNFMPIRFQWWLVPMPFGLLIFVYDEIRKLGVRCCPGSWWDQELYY

SMILES | IC50 [1] [µM] | inhibition [2] [%] | inhibition in vivo at 1 µmol/kg (Canis familiaris) [%] | ED50 [3] [µmol/kg]
CCCC(=O)c1cnc2c(OCCCC(N)=O)cccc2c1Nc1c(C)cccc1C | 2.2 | 72 |  | 
CCCC(=O)c1cnc2c(N)cccc2c1Nc1ccccc1C | 6 | 59 |  | 
CCCC(=O)c1cnc2c(C)cccc2c1Nc1ccccc1Cl | 6.3 |  |  | 
Cc1ccccc1Nc1c(C(=O)C(C)C)cnc2c(O)cccc12 | 1.2 | 48 |  | 
CCCC(=O)c1cnc2c(OC)cc(O)cc2c1Nc1ccc(F)cc1C | 2.1 | 54 |  | 
CCCC(=O)c1cnc2c(OCCOCCOCCO)cccc2c1Nc1ccc(F)cc1C | 3.6 | 51 |  | 
CCC(=O)c1cnc2c(O)cccc2c1Nc1ccccc1C | 0.86 | 45 |  | 
CCCC(=O)c1cnc2c(NCCc3c[nH]cn3)cccc2c1Nc1ccccc1C |  | 31 |  | 
CCCC(=O)c1cnc2c(OCCCc3nc4ccccc4[nH]3)cccc2c1Nc1c(C)cccc1C | 1.4 | 50 |  | 
CCCC(=O)c1cnc2c(C=O)cccc2c1Nc1ccccc1C | 1.2 | 64 | 51 | 
CCCC(=O)c1cnc2c(OC)cccc2c1Nc1cc(CO)ccc1C |  | 25 |  | 
CCCC(=O)c1cnc2c(COC(=O)NC)cccc2c1Nc1ccccc1C | 6.6 | 49 |  | 
CCCC(=O)c1cnc2c(OC)cccc2c1Nc1ccc(NS(C)(=O)=O)cc1C | 45 |  |  | 
CCCC(=O)c1cnc2c(OC)cccc2c1Nc1ccc(N)cc1C | 1.5 | 15 |  | 
CCCC(=O)c1cnc2c(NCCO)cccc2c1Nc1ccccc1C | 7.1 | 62 |  | 
CCCC(=O)c1cnc2c(OC)cccc2c1Nc1ccc(NC(C)=O)cc1C | 12 |  |  | 
CCCC(=O)c1cnc2c(O)cccc2c1Nc1ccc(F)cc1C | 7.6 | 33 |  | 
CCC(=O)c1cnc2c(Oc3ccccn3)cccc2c1Nc1c(C)cccc1C | 4.7 | 77 | 81 | 
CCCC(=O)c1cnc2c(OCCCC(=O)NC(C)(C)CO)cccc2c1Nc1c(C)cccc1C | 2.8 | 61 |  | 
CCCC(=O)c1cnc2c(OC)cccc2c1Nc1ccc(O)cc1 | 0.67 | 39 |  | 
CCCC(=O)c1cnc2c(OC)cccc2c1Nc1ccc(OC)cc1OC | 2.1 | 53 |  | 
CCCC(=O)c1cnc2c(OCCCNc3ccccn3)cccc2c1Nc1c(C)cccc1C | 0.9 | 49 |  | 

SMILES | IC50 [1] [µM] | inhibition [2] [%] | inhibition in vivo at 1 µmol/kg (Canis familiaris) [%] | ED50 [3] [µmol/kg]
CCCC(=O)c1cnc2c(OCCCN3CCCCC3)cccc2c1Nc1ccccc1C | 0.5 | 31 |  | 
CCCC(=O)c1cnc2c(C(=O)OC)cccc2c1Nc1ccccc1C | 0.58 |  |  | 13.4
CCCC(=O)c1cnc2c(OC)cccc2c1Nc1cccc(CO)c1C | 6 | 44 |  | 
CCCC(=O)c1cnc2c(OCCCc3cnc[nH]3)cccc2c1Nc1c(C)cccc1C | 0.6 |  |  | 
CCCC(=O)c1cnc2c(C(C)=O)cccc2c1Nc1ccccc1C | 1.5 | 37 |  | 
CCCC(=O)c1cnc2c(OCCCC(=O)OCC)cccc2c1Nc1ccccc1C | 1.6 | 52 |  | 
CCCC(=O)c1cnc2c(O)cccc2c1Nc1ccccc1C | 3.3 | 39 |  | 
CCCC(=O)c1cnc2c(C3OC3CO)cccc2c1Nc1ccccc1C (stereo in doubt; 29a) |  | 56 |  | 
CCCC(=O)c1cnc2c(OCCOCCO)cccc2c1Nc1ccc(F)cc1C |  | 49 |  | 
CCCC(=O)c1c(C)nc2ccccc2c1Nc1ccccc1C | 34 |  |  | 
Cc1ccccc1Nc1c(C(=O)C(C)C)cnc2c(CO)cccc12 |  |  |  | 1.86
CCCC(=O)c1cnc2c(OC)cccc2c1Nc1ccccc1CO |  | 33 |  | 
CCCC(=O)c1cnc2c(NCCCN3CCOCC3)cccc2c1Nc1ccccc1C | 2.4 | 47 |  | 
CCCC(=O)c1cnc2c(OCCCN3CCCC3)cccc2c1Nc1ccccc1C | 0.51 | 31 |  | 
CCCC(=O)c1cnc2c(OCCCN(C)C)cccc2c1Nc1ccccc1C | 0.39 | 43 | 14 | 
COCCOc1cccc2c(Nc3ccc(F)cc3C)c(C(=O)C(C)C)cnc12 | 1.7 | 57 |  | 
CCCC(=O)c1cnc2c(OCCCc3c[nH]cn3)cccc2c1Nc1c(C)cccc1C |  | 40 |  | 
CCCC(=O)c1cnc2c(C(N)=O)cccc2c1Nc1ccccc1C | 1.9 | 39 |  | 
CCCC(=O)c1cnc2cc(O)ccc2c1Nc1ccccc1C | 1.2 | 56 |  | 
CCCC(=O)c1cnc2c(COC(=O)CC)cccc2c1Nc1ccccc1C | 18.4 |  |  | 
CCCC(=O)c1cnc2c(OCCCC(=O)Nc3ccncc3)cccc2c1Nc1ccccc1C | 2.6 | 46 |  | 
CCCC(=O)c1cnc2c(C3OC3CO)cccc2c1Nc1ccccc1C (stereo in doubt; 29b) [listing 1 of 2 here] | 3.1 |  |  | 

SMILES | IC50 [1] [µM] | inhibition [2] [%] | inhibition in vivo at 1 µmol/kg (Canis familiaris) [%] | ED50 [3] [µmol/kg]
CCCC(=O)c1cnc2c(OC)cccc2c1Nc1cc(C)cc(C)c1 | 11.3 | 39 |  | 
CCCC(=O)c1cnc2ccc(O)cc2c1Nc1ccccc1C | 0.24 | 58 |  | 
CCCC(=O)c1cnc2c(OCCO)cccc2c1Nc1ccc(O)cc1C | 0.21 | 70 |  | 
CCCC(=O)c1cnc2c(/C=C/CO)cccc2c1Nc1ccccc1C | 2.3 | 68 | 17 | 
CCCC(=O)c1cnc2c(OC)cccc2c1Nc1c(C)cc(C)cc1C | 3.1 |  |  | 10.8
CCCC(=O)c1cnc2c(OC)cccc2c1Nc1cc(C)ccc1C | 2.5 | 48 |  | 
CCCC(=O)c1cnc2c(OCCCN(C)C)cccc2c1Nc1ccc(F)cc1C |  | 37 |  | 
CCCC(=O)c1cnc2c(C3COCO3)cccc2c1Nc1ccccc1C (stereo not drawn) | 36 | 31 |  | 
CCCC(=O)c1cnc2c(OCCCN3CCOCC3)cccc2c1Nc1ccccc1C | 0.89 | 48 |  | 
CCCC(=O)c1cnc2c(OC)cc(O)cc2c1Nc1ccccc1C | 1.3 | 63 |  | 
CCCC(=O)c1cnc2c(OC)cccc2c1Nc1ccc(N(C)C)cc1C | 2.32 | 20 |  | 
CCCC(=O)c1cnc2c(N)cccc2c1Nc1c(C)cccc1C | 5.8 | 57 |  | 
CCCC(=O)c1cnc2c(OC)cccc2c1Nc1ccc(OCCCn2ccnc2)cc1C | 34 |  |  | 
CCCC(=O)c1cnc2c(OC)cccc2c1Nc1ccccc1O | 1.3 | 41 |  | 
CCC(=O)c1cnc2c(OCCCNc3nccs3)cccc2c1Nc1c(C)cccc1C | 1.7 | 48 |  | 
CCCC(=O)c1cnc2c(OC)cccc2c1Nc1c(OC)cc(OC)cc1OC | 4.6 | 24 |  | 
CCCC(=O)c1cnc2ccc(OC)cc2c1Nc1ccccc1C | 7 | 59 |  | 
CCCC(=O)c1cnc2c(OC)cccc2c1Nc1c(C)cc(O)c(O)c1C | 2.8 | 50 |  | 
CCCC(=O)c1cnc2c(OC)cccc2c1Nc1ccccc1COC |  | 43 |  | 
CCCC(=O)c1cnc2c(OCCCN(C)CCCc3ccccc3)cccc2c1Nc1ccccc1C | 0.74 | 52 |  | 
CCCC(=O)c1cnc2c(C(O)CN3CCOCC3)cccc2c1Nc1ccccc1C (stereo not drawn) |  | 4 |  | 
CCCC(=O)c1cnc2c(OC)cccc2c1Nc1ccc(C)cc1C | 4.3 | 59 |  | 

SMILES | IC50 [1] [µM] | inhibition [2] [%] | inhibition in vivo at 1 µmol/kg (Canis familiaris) [%] | ED50 [3] [µmol/kg]
Cc1cc(F)ccc1Nc1c(C(=O)C(C)C)cnc2c(O)cccc12 | 2.7 | 20 |  | 
CCCC(=O)c1cnc2ccccc2c1Nc1ccccc1C |  |  |  | 5.45
CCCC(=O)c1cnc2c(C3OC3CO)cccc2c1Nc1ccccc1C (stereo in doubt; 29b) [listing 2 of 2 here] |  | 52 |  | 
C=CC(O)c1cccc2c(Nc3ccccc3C)c(C(=O)CCC)cnc12 (stereo not drawn) | 0.66 | 49 |  | 
CCCC(=O)c1cnc2ccc(N)cc2c1Nc1c(C)cccc1C | 0.16 | 35 |  | 
CCCC(=O)c1cnc2c(CC(=O)OC)cccc2c1Nc1ccccc1C | 5.4 | 43 |  | 
CCCC(=O)c1cnc2c(NCCc3cnc[nH]3)cccc2c1Nc1ccccc1C | 1.4 |  |  | 
CCCC(=O)c1cnc2c(CO)cccc2c1Nc1ccc(F)cc1C |  | 55 |  | 
CCCC(=O)c1cnc2c(OCCCO)cccc2c1Nc1c(C)cccc1C | 1.21 | 75 |  | 
CCCC(=O)c1cnc2c(C)cccc2c1Nc1ccc(OC)cc1C | 1.7 |  |  | 4.7
CCCC(=O)c1cnc2c(C)cccc2c1Nc1ccccc1OC | 2.2 |  |  | 3.98
CCCC(=O)c1cnc2c(C(C)=O)cccc2c1Nc1ccc(O)cc1C | 0.55 | 44 |  | 
CCC(=O)c1cnc2c(O)cccc2c1Nc1ccc(F)cc1C | 1.9 | 48 |  | 
CCCC(=O)c1cnc2ccc(O)cc2c1Nc1ccc(O)cc1C | 0.071 | 51 |  | 
CCCC(=O)c1cnc2c(OCCN(C)C)cccc2c1Nc1ccccc1C | 0.52 | 22 |  | 
CCCC(=O)c1cnc2c(OC)cccc2c1Nc1c(C)cc2c(c1C)OCO2 |  | 51 |  | 
CCCC(=O)c1cnc2c(OCCCN(C)Cc3ccccc3)cccc2c1Nc1ccccc1C | 0.65 | 39 |  | 
CCCC(=O)c1cnc2ccc(CO)cc2c1Nc1ccccc1C |  | 46 |  | 
CCCC(=O)c1cnc2c(CC(=O)O)cccc2c1Nc1ccccc1C | 7.2 | 24 |  | 
CCCC(=O)c1cnc2c(C(O)CN(C)C)cccc2c1Nc1ccccc1C (stereo not drawn) |  | 11 |  | 
CCCC(=O)c1cnc2c(Oc3ccnc(Cl)c3)cccc2c1Nc1ccccc1C | 6.9 | 33 |  | 
